Data published in ChEMBL document CHEMBL4152290, “1H-Benzo[d]imidazoles and 3,4-dihydroquinazolin-4-ones: Design, synthesis and antitubercular activity” (Eur J Med Chem, 2018).
In brackets after ≈: the same amount, converted by molar mass.

What was measured:
Type in all cases: functional
[1] = test system: Mycobacterium tuberculosis; assay: Antitubercular activity against multidrug-resistant Mycobacterium tuberculosis isolate CDCT10 harboring rpoB/katG mutant gene after 7 days by resazurin dye based assay
How it was run: (§1)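 Resazurin microtiter MIC in 7H9 with 10% ADC. Two-fold dilutions from 1 mg/mL DMSO stocks span 25.0–0.05, 10.0–0.02 or 0.02–0.0004 µg/mL, with 2.5% DMSO final. Inoculum is bead-declumped culture grown in 7H9/10% OADC/0.05% Tween 80, diluted to OD600 0.006. Plates run 7 days at 37 °C, then 0.01% resazurin for 48 h. MIC is the lowest concentration preventing the blue-to-pink change. Three independent tests.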

[2] = test system: Mycobacterium tuberculosis; assay: Antitubercular activity against multidrug-resistant Mycobacterium tuberculosis isolate CDCT16 harboring rpoB/katG/inhA mutant gene after 7 days by resazurin dye based assay; how it was run: as §1
[3] = test system: Mycobacterium tuberculosis; assay: Antitubercular activity against isoniazid/ethambutol-resistant Mycobacterium tuberculosis isolate CDCT27 harboring katG mutant gene after 7 days by resazurin dye based assay; how it was run: as §1
[4] = test system: Mycobacterium tuberculosis; assay: Antitubercular activity against Mycobacterium tuberculosis isolate CDCT28 harboring rpoB mutant gene after 7 days by resazurin dye based assay; how it was run: as §1

`O=C(CSc1nc2ccccc2c(=O)[nH]1)NC1CCCCC1` showed an MIC [1] of 0.5 µM (≈ 0.159 µg/mL), an MIC [2] of 0.97 µM (≈ 0.308 µg/mL) and an MIC [3] of 0.25 µM (≈ 0.0794 µg/mL). For the same compound, the MIC [4] was 0.5 µM (≈ 0.159 µg/mL).

Compound `CC1CCC(NC(=O)CSc2nc3ccccc3c(=O)[nH]2)CC1` (configuration not stated) has an MIC [1] of 0.24 µM (≈ 0.0795 µg/mL), an MIC [2] of 0.48 µM (≈ 0.159 µg/mL) and an MIC [3] of 0.12 µM (≈ 0.0398 µg/mL). The MIC [4] was 0.24 µM (≈ 0.0795 µg/mL).

`CC1CCCCC1NC(=O)CSc1nc2ccccc2c(=O)[nH]1` (configuration not stated) showed an MIC [1] of 0.95 µM (≈ 0.315 µg/mL), an MIC [2] of 3.9 µM (≈ 1.29 µg/mL) and an MIC [3] of 0.96 µM (≈ 0.318 µg/mL). For the same compound, the MIC [4] was 1.9 µM (≈ 0.63 µg/mL).

Compound `C[C@H]1CC[C@H](NC(=O)CSc2nc3ccccc3c(=O)[nH]2)CC1` has an MIC [1] of 0.12 µM (≈ 0.0398 µg/mL), an MIC [2] of 0.24 µM (≈ 0.0795 µg/mL) and an MIC [3] of 0.12 µM (≈ 0.0398 µg/mL). For the same compound, the MIC [4] was 0.12 µM (≈ 0.0398 µg/mL).

With `O=C(CSc1nc2ccccc2c(=O)[nH]1)NC1CCCCCC1` the MIC [1] was 0.48 µM (≈ 0.159 µg/mL), the MIC [2] was 0.93 µM (≈ 0.308 µg/mL) and the MIC [3] was 0.24 µM (≈ 0.0795 µg/mL). It also gave an MIC [4] of 0.48 µM (≈ 0.159 µg/mL).

`CC1CCCC(NC(=O)CSc2nc3ccccc3c(=O)[nH]2)C1` (configuration not stated) gave an MIC [1] of 0.94 µM (≈ 0.312 µg/mL), an MIC [2] of 0.9 µM (≈ 0.298 µg/mL) and an MIC [3] of 0.24 µM (≈ 0.0795 µg/mL). The MIC [4] was 0.93 µM (≈ 0.308 µg/mL).

`O=C(CSc1nc2ccccc2c(=O)[nH]1)NCC1CCCCC1` gave an MIC [1] of 0.93 µM (≈ 0.308 µg/mL), an MIC [2] of 0.93 µM (≈ 0.308 µg/mL) and an MIC [3] of 0.48 µM (≈ 0.159 µg/mL). For the same compound, the MIC [4] was 0.93 µM (≈ 0.308 µg/mL).

Work on `NNC(=O)c1ccncc1` [ISONIAZID] yielded an MIC [1] of 45.6 µM (≈ 6.25 µg/mL), an MIC [2] greater than 729.2 µM and an MIC [3] of 182.3 µM (≈ 25 µg/mL). The MIC [4] was 2.84 µM (≈ 0.389 µg/mL).
